Our source for the Activity values is ChEMBL document CHEMBL4346740, “Development of novel lithocholic acid derivatives as vitamin D receptor agonists” (Bioorg Med Chem, 2019).

The target in test [1] is T1, Vitamin D3 receptor (Homo sapiens) (UniProt P11473).
T1 sequence (whole entry): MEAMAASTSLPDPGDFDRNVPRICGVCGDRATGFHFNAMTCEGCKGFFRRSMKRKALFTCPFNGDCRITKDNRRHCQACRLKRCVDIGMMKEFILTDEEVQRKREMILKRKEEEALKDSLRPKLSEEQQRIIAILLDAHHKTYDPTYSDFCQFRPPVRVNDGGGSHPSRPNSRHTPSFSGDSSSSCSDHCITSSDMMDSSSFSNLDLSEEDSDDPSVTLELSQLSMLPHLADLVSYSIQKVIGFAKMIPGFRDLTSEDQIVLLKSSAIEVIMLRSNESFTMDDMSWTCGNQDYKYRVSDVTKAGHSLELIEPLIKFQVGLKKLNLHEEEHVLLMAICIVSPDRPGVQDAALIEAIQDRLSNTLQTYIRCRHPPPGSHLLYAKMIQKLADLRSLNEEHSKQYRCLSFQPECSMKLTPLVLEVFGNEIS
Nature of the test: Transactivation of VDR in human […] cell assessed as cell differentiation at 10^-7 to 10^-5 M measured after 4 days by NBT dye-based assay. In outline:
(§1)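 HL-60 cells grown in RPMI-1640 with 5% FBS, diluted to 8.0 × 10^4 cells/mL. Compound added from ethanol solution; ethanol-only control; 1α,25(OH)2D3 run alongside each time. Incubated 4 days at 37 °C, 5% CO2. Cells then exposed 20 min at 37 °C to 0.2% NBT with TPA (200 ng/mL) in PBS. Formazan-positive percentage scored in at least 200 cells.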

For test [2], the target named is T1, Vitamin D3 receptor (Homo sapiens). The test can be described thus: Transactivation of human VDR expressed in COS-7 cells transfected with mouse […] for 24 hrs by luciferase based reporter gene assay. It is filed as cell-based. Summed up:
(§2)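 COS-7 cells in DMEM with 5% FCS, lipofected at 24 h with SPPx3-TK-LUC (three mouse osteopontin VDRE copies), pCMX-hVDR and pRL-CMV. After 4 h, switched to DMEM with 1% FCS. Next day, compound, 1α,25(OH)2D3 or ethanol vehicle added for 24 h. Lysate luciferase normalized to sea pansy internal control; triplicate.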
For orientation: In a reporter assay the amount or activity of a reporter protein is the signal.

In test [3] the target is T2, Vitamin D3 receptor (Bos taurus) (UniProt Q28037).
T2 sequence (whole entry): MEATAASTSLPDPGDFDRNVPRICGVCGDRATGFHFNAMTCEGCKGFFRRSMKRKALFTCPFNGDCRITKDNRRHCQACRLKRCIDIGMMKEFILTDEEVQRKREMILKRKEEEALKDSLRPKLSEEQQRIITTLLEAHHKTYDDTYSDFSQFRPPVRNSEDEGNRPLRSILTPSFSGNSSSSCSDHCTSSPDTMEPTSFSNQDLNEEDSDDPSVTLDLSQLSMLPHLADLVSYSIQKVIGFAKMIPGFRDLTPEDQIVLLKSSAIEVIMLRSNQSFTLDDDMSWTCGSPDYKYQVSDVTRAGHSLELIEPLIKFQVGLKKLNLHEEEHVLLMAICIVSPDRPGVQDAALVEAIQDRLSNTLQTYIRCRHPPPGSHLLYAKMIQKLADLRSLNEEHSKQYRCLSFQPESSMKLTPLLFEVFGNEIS
Nature of the test: Displacement of [3H]1alpha,25(OH)2D3 from bovine thymus VDR incubated for 19 hrs by radioactivity based competitive binding assay. In outline: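 Bovine thymus VDR in 0.05 M phosphate buffer (pH 7.4) with 0.3 M KCl and 5 mM DTT. Incubated 19 h at 4 °C with 0.072 nM [3H]1α,25(OH)2D3 plus graded amounts of analog or vehicle. Bound and free ligand separated on dextran-coated charcoal (20 min, 4 °C), then centrifuged at 1000g. Supernatant radioactivity counted; run in duplicate.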
(Loss of bound radioactivity is the signal in a displacement assay; it reports binding, not function.)

The target of test [4] is T1, Vitamin D3 receptor (Homo sapiens). Nature of the test: Transactivation of VDR in human […] cell assessed as cell differentiation at 10^-5 M measured after 4 days by NBT dye-based assay. Summed up: as §1
The target is the same in test [5]. The test can be described thus: Transactivation of human VDR expressed in COS-7 cells transfected with mouse osteopontin VDRE at >1 uM measured after 24 hrs by luciferase based reporter gene assay. It is filed as cell-based. In outline:
as §2

Calls of active or inactive are those of the source. No cut-off for these calls is given here.

With `COC(=O)O[C@@H]1CC[C@@]2(C)[C@H](CC[C@@H]3[C@@H]2CC[C@]2(C)[C@@H]([C@H](C)CCC(=O)O)CC[C@@H]32)C1`, in test [1], the outcome was inactive.
For the compound `C[C@H](CCC(=O)O)[C@H]1CC[C@H]2[C@@H]3CC[C@@H]4C[C@H](OS(C)(=O)=O)CC[C@]4(C)[C@H]3CC[C@]12C`, the outcome in test [2] and in test [3] was Active.
As for `CC(=O)O[C@@H]1CC[C@@]2(C)[C@H](CC[C@@H]3[C@@H]2CC[C@]2(C)[C@@H]([C@H](C)CCC(=O)O)CC[C@@H]32)C1`, the result in test [2] and in test [4] was Active.
With `C[C@H](CCC(=O)O)[C@H]1CC[C@H]2[C@@H]3CC[C@@H]4C[C@H](NS(C)(=O)=O)CC[C@]4(C)[C@H]3CC[C@]12C`, the result in test [1] was Active.
On to `C[C@H](CCC(=O)O)[C@H]1CC[C@H]2[C@@H]3CC[C@@H]4C[C@H](OC(=O)c5ccccc5)CC[C@]4(C)[C@H]3CC[C@]12C`, for which the result in test [1] was inactive.
For `C[C@H](CCC(=O)O)[C@H]1CC[C@H]2[C@@H]3CC[C@@H]4C[C@H](OC(=O)C(F)(F)F)CC[C@]4(C)[C@H]3CC[C@]12C`, the result in test [1] was inactive. In test [5], the result was Active.
